Source: ChEMBL document CHEMBL4043302, “Lead Diversification at the Nanomole Scale Using Liver Microsomes and Quantitative Nuclear Magnetic Resonance Spectroscopy: Application to Phosphodiesterase 2 Inhibitors” (J Med Chem, 2018)
One block for each compound: values may come before it.

Assays:
[1] = Intrinsic clearance in human hepatocytes assessed per million cells at 1 uM after 0.5 to 4 hrs by HPLC-HRMS method; assay type: ADME, cell-based, Hepatocyte; conditions: human hepatocytes, read-out: CLH
Summary of the method: (§1)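 Compound at 1 µM was dried from d6-DMSO and redissolved in Williams E medium. Pooled human hepatocytes were added at 680000 cells/mL. Samples were quenched in water/CH3CN (2:1) with 2% formic acid and clozapine as internal standard, then analysed by HPLC-HRMS in positive-ion full scan. k came from the slope of ln peak-area ratio versus time; CLint = k / cell concentration. Non-specific binding was not measured.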

[2] = system: Liver; experiment: Drug metabolism in mouse liver microsomes assessed as 7-(5-(4-Chlorophenyl)-3-(hydroxymethyl)-1-methyl-1H-pyrazol-4-yl)-2,5-dimethylimidazo[5,1-f ][1,2,4]triazin-4(3H)-one formation at 20 uM after 1.5 hrs by UHPLC-UV-HRMS method; assay type: ADME, microsome
Summary of the method: (§2)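 Preparative incubation: substrate 20 µM with liver microsomes (2 mg/mL) of the listed species in 0.1 M potassium phosphate, pH 7.5, with MgCl2 3.3 mM and NADPH 1.3 mM. Run at 37°C in a shaking water bath and stopped with an equal volume of CH3CN. Products were fractionated by HPLC and quantified by qNMR in d6-DMSO.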

[3] = system: Liver; experiment: Drug metabolism in mouse liver microsomes assessed as 7-(5-(4-Chlorophenyl)-1,3-dimethyl-1H-pyrazol-4-yl)-5-(hydroxymethyl)-2-methylimidazo[5,1-f ][1,2,4]triazin-4(3H)-one formation at 20 uM after 1.5 hrs by UHPLC-UV-HRMS method; assay type: ADME, microsome; summary of the method: as §2
[4] = system: Liver; experiment: Drug metabolism in human liver microsomes assessed as 5-(5-((2-Hydroxycyclopentyl)methyl)-4,5,6,7-tetrahydropyrazolo-[1,5-a]pyrazin-3-yl)-7-methylimidazo[5,1-f][1,2,4]triazin-4(3H)-one diastereomer 2 formation at 20 uM after 1.5 hrs by UHPLC-UV-HRMS method; assay type: ADME, microsome; summary of the method: as §2
[5] = Apparent permeability across RRCK cells after 1.5 hrs; assay type: ADME, cell-based, Canis lupus familiaris, MDCKII-LE; conditions: dog, MDCK
[6] = system: Liver; experiment: Drug metabolism in human liver microsomes assessed as 5-(5-((2-Hydroxycyclopentyl)methyl)-4,5,6,7-tetrahydropyrazolo-[1,5-a]pyrazin-3-yl)-7-methylimidazo[5,1-f][1,2,4]triazin-4(3H)-one diastereomer 1 formation at 20 uM after 1.5 hrs by UHPLC-UV-HRMS method; assay type: ADME, microsome; summary of the method: as §2
[7] = Drug metabolism in cynomolgus monkey liver microsomes assessed as 5-(Difluoromethyl)-2-methyl-7-(3-methyl-5-(4-(trifluoromethyl)-phenyl)-1H-pyrazol-4-yl)imidazo[5,1-f ][1,2,4]triazin-4(3H)-one at 20 uM after 1.5 hrs by UHPLC-UV-HRMS method; assay type: ADME, Macaca fascicularis, microsome; summary of the method: as §2
[8] = Drug metabolism in cynomolgus monkey liver microsomes assessed as 5-(Difluoromethyl)-7-(3-(hydroxymethyl)-1-methyl-5-(4-(trifluoromethyl)phenyl)-1H-pyrazol-4-yl)-2-methylimidazo[5,1-f ]-[1,2,4]triazin-4(3H)-one formation at 20 uM after 1.5 hrs by UHPLC-UV-HRMS method; assay type: ADME, Macaca fascicularis, microsome; summary of the method: as §2
[9] = Drug metabolism in hamster liver microsomes assessed as 5-(Hydroxymethyl)-7-(5-(6-methoxypyridin-3-yl)-1,3-dimethyl-1H-pyrazol-4-yl)-2-methylimidazo[5,1-f ][1,2,4]triazin-4(3H)-one formation at 20 uM after 1.5 hrs by UHPLC-UV-HRMS method; assay type: ADME, microsome; conditions: cricetinae; summary of the method: as §2
[10] = Drug metabolism in hamster liver microsomes assessed as 7-(5-(6-Methoxypyridin-3-yl)-3-methyl-1H-pyrazol-4-yl)-2,5-dimethylimidazo[5,1-f ][1,2,4]triazin-4(3H)-one formation at 20 uM after 1.5 hrs by UHPLC-UV-HRMS method; assay type: ADME, microsome; conditions: cricetinae; summary of the method: as §2
[11] = Metabolic stability in human hepatocytes at 1 uM after 0.5 to 4 hrs by HPLC-HRMS method; assay type: ADME, cell-based, Hepatocyte; summary of the method: as §1
[12] = Drug metabolism in hamster liver microsomes assessed as 7-(5-(6-Hydroxypyridin-3-yl)-3-methyl-1H-pyrazol-4-yl)-2,5-dimethylimidazo[5,1-f ][1,2,4]triazin-4(3H)-one formation at 20 uM after 1.5 hrs by UHPLC-UV-HRMS method; assay type: ADME, microsome; conditions: cricetinae; summary of the method: as §2
[13] = Drug metabolism in hamster liver microsomes assessed as 5-(Hydroxymethyl)-7-(5-(6-methoxypyridin-3-yl)-3-methyl-1Hpyrazol-4-yl)-2-methylimidazo[5,1-f ][1,2,4]triazin-4(3H)-one formation at 20 uM after 1.5 hrs by UHPLC-UV-HRMS method; assay type: ADME, microsome; conditions: cricetinae; summary of the method: as §2
[14] = Drug metabolism in rabbit liver microsomes assessed as 5-(Hydroxymethyl)-7-(5-(3-(hydroxymethyl)-4-(trifluoromethyl)phenyl)-1,3-dimethyl-1H-pyrazol-4-yl)-2-methylimidazo[5,1-f ][1,2,4]triazin-4(3H)-one formation at 20 uM after 1 hr by UHPLC-UV-HRMS method; assay type: ADME, Oryctolagus cuniculus, microsome; summary of the method: as §2
[15] = Drug metabolism in rabbit liver microsomes assessed as 7-(5-(3-(Hydroxymethyl)-4-(trifluoromethyl)phenyl)-1,3-dimethyl-1H-pyrazol-4-yl)-2,5-dimethylimidazo[5,1-f ][1,2,4]triazin-4(3H)-one formation at 20 uM after 1 hr by UHPLC-UV-HRMS method; assay type: ADME, Oryctolagus cuniculus, microsome; summary of the method: as §2
[16] = Drug metabolism in rabbit liver microsomes assessed as 7-(1,3-Dimethyl-5-(3-methyl-4-(trifluoromethyl)phenyl)-1H-pyrazol-4-yl)-5-(hydroxymethyl)-2-methylimidazo[5,1-f ][1,2,4]triazin-4(3H)-one formation at 20 uM after 1 hr by UHPLC-UV-HRMS method; assay type: ADME, Oryctolagus cuniculus, microsome; summary of the method: as §2
[17] = Drug metabolism in rabbit liver microsomes assessed as 4-(2,5-Dimethyl-4-oxo-3,4-dihydroimidazo[5,1-f ][1,2,4]triazin-7-yl)-1-methyl-5-(3-methyl-4-(trifluoromethyl)phenyl)-1H-pyrazole-3-carboxylic acid formation at 20 uM after 1 hr by UHPLC-UV-HRMS method; assay type: ADME, Oryctolagus cuniculus, microsome; summary of the method: as §2
[18] = Drug metabolism in rabbit liver microsomes assessed as 5-(Hydroxymethyl)-7-(3-(hydroxymethyl)-1-methyl-5-(3-methyl-4-(trifluoromethyl)phenyl)-1H-pyrazol-4-yl)-2-methylimidazo[5,1-f ][1,2,4]triazin-4(3H)-one formation at 20 uM after 1 hr by UHPLC-UV-HRMS method; assay type: ADME, Oryctolagus cuniculus, microsome; summary of the method: as §2
[19] = Drug metabolism in rabbit liver microsomes assessed as 7-(3-(Hydroxymethyl)-5-(3-(hydroxymethyl)-4-(trifluoromethyl)-phenyl)-1-methyl-1H-pyrazol-4-yl)-2,5-dimethylimidazo[5,1-f ]-[1,2,4]triazin-4(3H)-one formation at 20 uM after 1 hr by UHPLC-UV-HRMS method; assay type: ADME, Oryctolagus cuniculus, microsome; summary of the method: as §2
[20] = Drug metabolism in cynomolgus monkey liver microsomes assessed as 7-(1,3-Dimethyl-5-(5-(trifluoromethyl)pyridin-2-yl)-1H-pyrazol-4-yl)-5-(hydroxymethyl)-2-methylimidazo[5,1-f ][1,2,4]triazin-4(3H)-one formation at 20 uM after 1.2 hrs by UHPLC-UV-HRMS method; assay type: ADME, Macaca fascicularis, microsome; summary of the method: as §2
[21] = Drug metabolism in cynomolgus monkey liver microsomes assessed as 4-(2,5-Dimethyl-4-oxo-3,4-dihydroimidazo[5,1-f ][1,2,4]triazin-7-yl)-1-methyl-5-(5-(trifluoromethyl)pyridin-2-yl)-1H-pyrazole-3-carbaldehyde formation at 20 uM after 1.2 hrs by UHPLC-UV-HRMS method; assay type: ADME, Macaca fascicularis, microsome; summary of the method: as §2
[22] = Drug metabolism in cynomolgus monkey liver microsomes assessed as 7-(3-(Hydroxymethyl)-1-methyl-5-(5-(trifluoromethyl)pyridin-2-yl)-1H-pyrazol-4-yl)-2,5-dimethylimidazo[5,1-f ][1,2,4]triazin-4(3H)-one formation at 20 uM after 1.2 hrs by UHPLC-UV-HRMS method; assay type: ADME, Macaca fascicularis, microsome; summary of the method: as §2
[23] = Drug metabolism in cynomolgus monkey liver microsomes assessed as 5-(Hydroxymethyl)-7-(3-(hydroxymethyl)-1-methyl-5-(5-(trifluoromethyl)pyridin-2-yl)-1H-pyrazol-4-yl)-2-methylimidazo-[5,1-f ][1,2,4]triazin-4(3H)-one formation at 20 uM after 1.2 hrs by UHPLC-UV-HRMS method; assay type: ADME, Macaca fascicularis, microsome; summary of the method: as §2
[24] = Drug metabolism in hamster liver microsomes assessed as 7-(1,3-Dimethyl-5-(4-(trifluoromethyl)phenyl)-1H-pyrazol-4-yl)-5-(methoxymethyl)-2-methyl-4-oxo-3,4-dihydroimidazo[5,1-f ][1,2,4]-triazine 1-oxide formation at 20 uM after 1 hr by UHPLC-UV-HRMS method; assay type: ADME, microsome; conditions: cricetinae; summary of the method: as §2
[25] = Drug metabolism in hamster liver microsomes assessed as 5-(Methoxymethyl)-2-methyl-7-(3-methyl-5-(4-(trifluoromethyl)-phenyl)-1H-pyrazol-4-yl)imidazo[5,1-f ][1,2,4]triazin-4(3H)-one formation at 20 uM after 1 hr by UHPLC-UV-HRMS method; assay type: ADME, microsome; conditions: cricetinae; summary of the method: as §2
[26] = Drug metabolism in hamster liver microsomes assessed as 5-(Hydroxymethyl)-2-methyl-7-(3-methyl-5-(4-(trifluoromethyl)-phenyl)-1H-pyrazol-4-yl)imidazo[5,1-f ][1,2,4]triazin-4(3H)-one formation at 20 uM after 1 hr by UHPLC-UV-HRMS method; assay type: ADME, microsome; conditions: cricetinae; summary of the method: as §2
[27] = Drug metabolism in hamster liver microsomes assessed as 7-(3-(Hydroxymethyl)-5-(4-(trifluoromethyl)phenyl)-1H-pyrazol-4-yl)-5-(methoxymethyl)-2-methylimidazo[5,1-f ][1,2,4]triazin-4(3H)-one formation at 20 uM after 1 hr by UHPLC-UV-HRMS method; assay type: ADME, microsome; conditions: cricetinae; summary of the method: as §2
[28] = system: Liver; experiment: Drug level in human liver microsomes treated with 5-(5-(Cyclopentylmethyl)-4,5,6,7-tetrahydropyrazolo[1,5-a]-pyrazin-3-yl)-7-methylimidazo[5,1-f ][1,2,4]triazin-4(3H)-one at 20 uM after 1.5 hrs by UHPLC-UV-HRMS method; assay type: ADME, microsome; summary of the method: as §2
[29] = target: cGMP-dependent 3',5'-cyclic phosphodiesterase (Homo sapiens, UniProt O00408); experiment: Inhibition of human PDE2A1 using 3',5'-[3H]cGMP as substrate after 30 mins by scintillation proximity assay
Sequence of cGMP-dependent 3',5'-cyclic phosphodiesterase (O00408 whole entry): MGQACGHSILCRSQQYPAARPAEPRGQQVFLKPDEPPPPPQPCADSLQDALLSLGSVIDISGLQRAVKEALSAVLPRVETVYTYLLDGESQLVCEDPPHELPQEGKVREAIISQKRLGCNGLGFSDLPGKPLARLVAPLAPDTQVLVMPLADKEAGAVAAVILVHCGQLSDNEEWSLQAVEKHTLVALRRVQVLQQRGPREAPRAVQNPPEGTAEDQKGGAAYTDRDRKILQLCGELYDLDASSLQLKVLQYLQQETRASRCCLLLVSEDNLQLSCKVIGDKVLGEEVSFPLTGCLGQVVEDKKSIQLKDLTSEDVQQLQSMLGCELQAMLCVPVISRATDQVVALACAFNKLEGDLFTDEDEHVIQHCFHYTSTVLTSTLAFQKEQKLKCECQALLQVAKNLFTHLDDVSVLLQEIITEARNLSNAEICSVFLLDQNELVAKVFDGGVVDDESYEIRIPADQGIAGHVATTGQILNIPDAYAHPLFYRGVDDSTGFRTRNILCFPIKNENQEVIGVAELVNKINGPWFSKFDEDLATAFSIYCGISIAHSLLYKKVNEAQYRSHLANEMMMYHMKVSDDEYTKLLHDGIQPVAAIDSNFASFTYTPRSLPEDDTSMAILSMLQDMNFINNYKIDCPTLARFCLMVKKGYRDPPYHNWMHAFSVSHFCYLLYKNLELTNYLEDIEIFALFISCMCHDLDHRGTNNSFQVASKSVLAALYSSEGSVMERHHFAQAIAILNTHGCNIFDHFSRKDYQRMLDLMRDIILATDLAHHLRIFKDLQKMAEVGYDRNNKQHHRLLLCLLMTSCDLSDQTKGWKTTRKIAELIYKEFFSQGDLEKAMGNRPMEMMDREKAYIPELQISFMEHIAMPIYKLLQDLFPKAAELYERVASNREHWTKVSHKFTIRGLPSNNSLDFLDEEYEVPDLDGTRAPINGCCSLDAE

- Drug metabolism [9]: Metabolite_Detected
- Drug metabolism [10]: Metabolite_Detected
- Stability [11]: Stable
- Drug metabolism [12]: Metabolite_Detected
- Drug metabolism [13]: Metabolite_Detected
SMILES: COc1ccc(-c2c(-c3nc(C)c4c(=O)[nH]c(C)nn34)c(C)nn2C)cn1

- Drug metabolism [14]: Metabolite_Detected
- Drug metabolism [15]: Metabolite_Detected
- hepatocyte CLint at 1 µM [1]: 19 µL/min/1e6 cells
- Drug metabolism [16]: Metabolite_Detected
- Drug metabolism [17]: Metabolite_Detected
- Papp at 1.5 h [5]: 28 ×10⁻⁶ cm/s
- Drug metabolism [18]: Metabolite_Detected
- Drug metabolism [19]: Metabolite_Detected
SMILES: Cc1nn2c(-c3c(C)nn(C)c3-c3ccc(C(F)(F)F)c(C)c3)nc(C)c2c(=O)[nH]1

- Drug metabolism [20]: Metabolite_Detected
- Papp at 1.5 h [5]: 16 ×10⁻⁶ cm/s
- Drug metabolism [21]: Metabolite_Detected
- Stability [11]: Stable
- Drug metabolism [22]: Metabolite_Detected
- Drug metabolism [23]: Metabolite_Detected
SMILES: Cc1nn2c(-c3c(C)nn(C)c3-c3ccc(C(F)(F)F)cn3)nc(C)c2c(=O)[nH]1

More lines, now with the values behind:

SMILES: Cc1nn2c(-c3c(C)nn(C)c3-c3ccc(Cl)cc3)nc(C)c2c(=O)[nH]1
- hepatocyte CLint at 1 µM [1]: 32 µL/min/1e6 cells
- Drug metabolism [2]: Metabolite_Detected
- Drug metabolism [3]: Metabolite_Detected

SMILES: Cc1nc(-c2cnn3c2CN(CC2CCCC2)CC3)c2c(=O)[nH]cnn12
- hepatocyte CLint at 1 µM [1]: 16 µL/min/1e6 cells
- Drug metabolism [4]: Metabolite_Detected
- Papp at 1.5 h [5]: 24 ×10⁻⁶ cm/s
- Drug metabolism [6]: Metabolite_Detected

SMILES: Cc1nn2c(-c3c(C)nn(C)c3-c3ccc(C(F)(F)F)cc3)nc(C(F)F)c2c(=O)[nH]1
- hepatocyte CLint at 1 µM [1]: 5.3 µL/min/1e6 cells
- Drug metabolism [7]: Metabolite_Detected
- Papp at 1.5 h [5]: 23 ×10⁻⁶ cm/s
- Drug metabolism [8]: Metabolite_Detected

SMILES: COCc1nc(-c2c(C)nn(C)c2-c2ccc(C(F)(F)F)cc2)n2nc(C)[nH]c(=O)c12
- hepatocyte CLint at 1 µM [1]: 4.7 µL/min/1e6 cells
- Drug metabolism [24]: Metabolite_Detected
- Drug metabolism [25]: Metabolite_Detected
- Drug metabolism [26]: Metabolite_Detected
- Papp at 1.5 h [5]: 13 ×10⁻⁶ cm/s
- Drug metabolism [27]: Metabolite_Detected

SMILES: Cc1nc(-c2cnn3c2CN(CC2CCCC2O)CC3)c2c(=O)[nH]cnn12 (single isomer, unassigned; diastereomer 1)
- Drug metabolism [28]: Metabolite_Detected
- hepatocyte CLint at 1 µM [1]: 5.4 µL/min/1e6 cells
- Papp at 1.5 h [5]: 1.8 ×10⁻⁶ cm/s
- IC50 [29]: > 2000 nM
